# hDAT+cocaine – human DAT dopamine uptake with cocaine, either direction; Q01959; LLC-PK1 hDAT cells, [14C]-dopamine uptake with cocaine IC80; actives deviate in either direction; B-score at 10 µM; 110,000 tested, 1.3% active;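 active = Z score or B-score, a plate-position-corrected score, falls beyond the plate's 99.7% confidence bounds, in either direction; inactive = both scores lie inside the 99.7% bounds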;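 note: scored against the spread of the other compound wells on the same plate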
# Target sequence (Q01959 whole entry, looked up): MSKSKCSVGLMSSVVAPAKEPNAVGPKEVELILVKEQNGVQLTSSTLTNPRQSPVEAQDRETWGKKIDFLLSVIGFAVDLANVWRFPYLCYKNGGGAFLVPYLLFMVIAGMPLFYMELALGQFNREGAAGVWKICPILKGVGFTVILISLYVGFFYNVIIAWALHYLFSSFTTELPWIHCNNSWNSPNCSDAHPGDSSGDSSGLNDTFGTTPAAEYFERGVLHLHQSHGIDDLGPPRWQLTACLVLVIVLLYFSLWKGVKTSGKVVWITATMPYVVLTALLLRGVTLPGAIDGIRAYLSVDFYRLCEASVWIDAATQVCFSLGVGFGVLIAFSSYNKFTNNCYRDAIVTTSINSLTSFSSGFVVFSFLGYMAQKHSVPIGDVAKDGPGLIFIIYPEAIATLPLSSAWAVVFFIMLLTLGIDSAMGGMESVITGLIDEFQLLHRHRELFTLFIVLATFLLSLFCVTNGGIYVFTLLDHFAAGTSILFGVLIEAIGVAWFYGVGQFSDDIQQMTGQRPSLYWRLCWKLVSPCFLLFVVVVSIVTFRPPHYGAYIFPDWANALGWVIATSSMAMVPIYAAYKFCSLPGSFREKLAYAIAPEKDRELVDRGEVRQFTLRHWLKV
# MMP13 inh – blocks human MMP13 activity; P45452; inhibition, % at 4 µM; 65,000 tested, 0.07% active; MMP-13 fTHP FRET cleavage, Mca fluorescence;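 active = inhibition above the mean of compound-free control plate wells plus 3 SD, cut at about 14% in these data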;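 note: 0% = DMSO wells and 100% = wells with reference MMP-13 inhibitor after basal subtraction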
# Calb biofilm kill – kills Candida albicans biofilms | C. albicans biofilm + clotrimazole, Alamar Blue | inhibition, % at 6 µM | 85,000 tested, 0.14% active;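 active = inhibition above 20%; inactive = inhibition below 20%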;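 note: preformed 24 hr biofilms exposed to compound for 48 hr; 0% = biofilm without compound and 100% = blank killed by clotrimazole plus chlorhexidine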
# D1 mod – D1 dopamine receptor (human) allosteric modulation. P21728. HEK293 D1, CRE-luciferase, dopamine EC30 potentiation; actives deviate in either direction. B-score at 10 µM. 58,000 tested, 5.9% active. AID 641;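 active = luminescence count or its row- and column-corrected plate score outside the 99.7% band of the plate's sample wells, on either side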
# AP ELISA ortho – orthogonal test for alternative complement pathway inhibitors | 62,000 tested, 0.08% active | Human serum alternative complement pathway, LPS-coated ELISA, C3 deposition; tested in compound mixtures | inhibition, % at 5 µM | AID 1235;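 active = inhibition above 30% in each of the two pooled mixtures holding the compound, so the lower value exceeds 30%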;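 note: 0% = serum in Mg-EGTA without compound and 100% = EDTA serum blank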
#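 Assay system: human serum alternative complement pathway, C3 deposition on LPS-coated wells; Dosing: 5 µM per compound in ten-compound mixtures; Detection: Anti-C3 ELISA, OD 450 nm; Buffer or medium: Mg2+-EGTA GVB++ buffer containing human serum at 1:15 dilution; Timing: 1 h at 37 °C; Replication: two different pools per compound.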
# D1 PAM confirm – D1 receptor (human) allosteric modulation, confirmed | HEK293 D1 CRE-luciferase, dopamine EC30 potentiation; hits give high values | luminescence at 10 µM | shares compounds with D1 mod | 2,200 tested, 88% active;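 active = luminescence in either of two replicates above the same-plate mean plus 3 SD of the low-dose dopamine control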
# D1 no dopamine – activates D1 CRE-luciferase signal without dopamine present; shares compounds with D1 mod; HEK293 D1 CRE-luciferase, luminescence, no dopamine; hits give high values; luminescence at 10 µM; 1,900 tested, 0.8% active; in the data active = luminescence above about 3900
# Isoprot counter – counter-screen for D1 modulators: isoproterenol response in HEK293 cells; shares compounds with D1 mod; HEK293 D1 CRE-luciferase, isoproterenol EC30 counter-screen; hits give high values; luminescence at 10 µM; 2,200 tested, 63% active;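 active = luminescence in either replicate above plate mean of wells with a partly effective reference agonist dose plus 3 SD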;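 note: isoproterenol raises cAMP through native beta-adrenoceptor Gs so signal bypasses D1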
# * marks the source's active call; other numbers are inactive results; nt = no result given. The sample as a whole holds a higher share of hits than the screen did.
SMILES,hDAT+cocaine,MMP13 inh,Calb biofilm kill,D1 mod,AP ELISA ortho,D1 PAM confirm,D1 no dopamine,Isoprot counter
CCNc1nc(SC(C)C(=O)OC)nc(N2CCOCC2)n1 (stereo unspecified),-0.0905,-2.0,0.9,6.98*,-4.3,16348*,1712,4196*
COc1ccc(-c2nc(CCNC(=O)c3ccco3)cs2)cc1OC,0.338,-49.2,12.4,24*,5.8,24816*,1952,6984*
OCC[C@@H]1C[C@@H](O)[C@H](O)[C@]2(CCCCO2)O1,-0.629,nt,nt,nt,nt,nt,nt,nt
Cc1cc(C)n(-c2nc3c(c(=O)[nH]c(=O)n3C)n2Cc2cccc(Br)c2)n1,0.438,3.0,10.1,1.08,-11.3,nt,nt,nt
Nc1nc(CSc2ccccn2)nc(Nc2ccccc2)n1,1.45,-0.3,7.6,3.57*,-14.9,10684*,nt,2924*
Cc1cccc(N2CCN(C(=O)NCc3ccc(Cl)cc3)CC2)c1,-0.0495,nt,5.0,nt,nt,nt,nt,nt
CCc1nc(NCc2ccco2)c2oc3ccccc3c2n1,0.431,0.2,4.8,13.4*,8.2,3596,nt,2292
CC(C)Sc1oc(-c2ccco2)nc1S(=O)(=O)c1ccc(F)cc1,0.704,5.4,nt,3.35,-0.7,nt,nt,nt
COc1ccc(C2CC(C(F)(F)F)n3ncc(C(=O)NCc4cccnc4)c3N2)cc1OC (stereo unspecified),0.528,-1.1,5.2,9.78*,1.9,18500*,1632,7624*
COc1ccc(-c2nc(C#N)c(NCC3CCCO3)o2)cc1OC (stereo unspecified),0.809,-366.5,9.6,3.82*,-2.4,8472*,1680,3300*
O=C1C(Cl)=C(NCC2CCCO2)C(=O)N1c1ccccc1 (stereo unspecified),0.966,2.2,-3.8,0.501,8.9,nt,nt,nt
CC(C)C[C@H]1C(=O)N2CCC[C@H]2[C@]2(O)O[C@](NC(=O)[C@@H]3C=C4c5cccc6[nH]c(Br)c(c56)CC4N(C)C3)(C(C)C)C(=O)N12 (stereo partly specified),1.78,-10.6,0.8,24.2*,19.4,20940*,18100*,24560*
CN(CC(=O)Nc1ccccc1Br)Cc1nc2ccccc2c(=O)[nH]1,0.348,nt,nt,nt,nt,nt,nt,nt
Cc1cc(C)nc(NN2C(=O)/C(=C/c3ccc(O)cc3)SC2=S)n1,-0.343,nt,nt,nt,nt,nt,nt,nt
CCOC(=O)C1=C(C)NC(C)=C(C(=O)OCC)C1C(=O)OCC(=O)N1CCc2ccccc21,1.46,-6.0,-2.9,-0.147,15.3,nt,nt,nt
N#Cc1nc(-c2ccccc2F)oc1NCc1cccc2c1OCO2,-0.3,-115.8,6.3,21.3*,4.4,21008*,1688,6516*
Cc1ccccc1NC(=O)c1nc[nH]c1C(=O)NCc1ccccc1,-0.479,0.2,7.6,5.09*,0.7,14280*,1616,2836
COc1ccc(OC)c(C(=O)COC(=O)C2CC3CCCC(C2)C3=O)c1 (stereo unspecified),0.102,-5.8,10.7,2.21*,-7.6,9744*,1720,2844
CC(NS(=O)(=O)c1ccc(Cl)cc1)C(=O)NCc1ccco1 (stereo unspecified),-0.427,nt,-0.1,nt,nt,nt,nt,nt
CCCOc1ccc(OCCOCCN2CCc3ccccc3C2)cc1,1.16,nt,nt,nt,nt,nt,nt,nt
N#CCc1nc2c3c4c(sc3ncn2n1)CCCC4,-0.153,1.3,1.7,9.55*,-7.8,11284*,1556,3464*
Cn1c(NC(=O)c2cccc(C(F)(F)F)c2)cc(=O)n(C)c1=O,-0.585,4.1,5.9,6.95*,7.4,17760*,1560,3820*
Cc1c(NS(C)(=O)=O)c(=O)n(-c2ccccc2)n1C,-0.338,3.1,9.2,-0.747,3.6,nt,nt,nt
c1ccc(-c2csc3ncn4nnnc4c23)cc1,0.797,-2.7,7.7,10.9*,-1.5,12968*,1552,3720*
CN1CCC(=C2c3ccccc3CCc3sccc32)CC1,0.312,nt,nt,nt,nt,nt,nt,nt
Cc1ccc2c(c1)-c1cc(C)nn1C(c1sccc1C)N2 (stereo unspecified),-0.0857,-9.5,2.2,2.17,-5.6,nt,nt,nt
CCN(CC)CC1CCCCN1CC(=O)N1c2ccccc2C(=O)Nc2cccnc21 (stereo unspecified),-0.0406,nt,nt,nt,nt,nt,nt,nt
CN1CCN(C(=O)c2cc3nc(-c4ccc(Cl)cc4)cc(C(F)(F)F)n3n2)CC1,0.478,-1.3,8.7,-3.7*,3.0,nt,nt,nt

# Assay outcomes as filed in PubChem BioAssay.
